According to ChEMBL document CHEMBL1799922, “Synthesis and antimycobacterial activity of prodrugs of indeno[2,1-c]quinoline derivatives” (Eur J Med Chem, 2011):
≈ marks a conversion by molar mass, not a printed value. Calls of active or inactive are those of the source. The calls are words filed in the database; no cut-off is given here.

Assays:
[1] = system: Mycobacterium tuberculosis; test: Antimicrobial activity against Mycobacterium tuberculosis H37Rv ATCC 27294 after 16 to 24 hrs by microplate alamar blue assay; type: functional
Summary of the method: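 M. tuberculosis H37Rv inoculum 2×10^5 cfu/mL (100 µL) added to twofold dilutions in Middlebrook 7H12 medium; final test range 128 µM to 0.5 µM from 12.8 mM DMSO stocks. Incubated 37 °C; day 7 Tween 80 plus Alamar Blue added, further 16-24 h at 37 °C. Fluorescence ex 530/em 590 nm; MIC = lowest concentration giving >90% fluorescence reduction versus replicate bacteria-only controls. Rifampin, isoniazid controls.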

[2] = Cytotoxicity against human U937 cells assessed as cell viability at 1.25 ug/ml after 72 hrs by MTT assay; type: cell-based, U-937; details: read-out: Activity
Summary of the method: (§1)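 U937 human monocytic cells plated at 1 × 10^5 cells/mL and allowed to adhere for 1 h at 37 °C in 5% CO2. Non-adherent cells were washed off with RPMI 1640. Adherent cells were exposed to compound in triplicate, with medium alone as the live control and 3% Tween 20 as the dead control. MTT (5 mg/mL in PBS) was then added for 3 h at 37 °C. Formazan was dissolved in 0.4 M HCl/isopropanol and absorbance read at 600 nm. Results are expressed as % cell viability.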

[3] = Cytotoxicity against human U937 cells assessed as cell viability at 5 ug/ml after 72 hrs by MTT assay; type: cell-based, U-937; details: read-out: Activity; summary of the method: as §1
[4] = Cytotoxicity against human U937 cells assessed as cell viability at 10 ug/ml after 72 hrs by MTT assay; type: cell-based, U-937; details: read-out: Activity; summary of the method: as §1
[5] = Cytotoxicity against human U937 cells assessed as cell viability at 20 ug/ml after 72 hrs by MTT assay; type: cell-based, U-937; details: read-out: Activity; summary of the method: as §1
Serum = test: Stability of the compound in 80% human blood serum assessed as hydrolysis to 2-bromo-6-(1H-imidazol-1-yl)-7H-indeno[2,1-c]quinolin-7-one oxime at 1 mg after 24 hrs at 37 degC by LC-MS analysis; type: ADME, cell-free; design: scale not given: the % may be the effect or the level left
Summary of the method: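 Enzymatic hydrolysis: 1 mg prodrug dissolved in 1 mL ethanol, then 200 µL preheated human blood serum diluted to 80% with 0.16 M phosphate buffer (pH 7.4) was added. Samples were kept at 37 °C (24 h) and centrifuged 10 min at 10,000 rpm. Remaining prodrug in the supernatant was monitored by TLC and LC-MS. t1/2 is the time to 50% hydrolysis.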

[6] = Stability of the compound in 10% aqueous ammonia buffer at pH 8 assessed as hydrolysis to 2-bromo-6-(1H-imidazol-1-yl)-7H-indeno[2,1-c]quinolin-7-one oxime at 1 mg at 37 degC by LC-MS analysis; type: physicochemical; design: scale not given: the % may be the effect or the level left
Summary of the method: (§2)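 Chemical hydrolysis: 1 mg prodrug dissolved in 1 mL of 10% aqueous ammonia in methanol (pH 8) and held in a thermostatted water bath at 37 °C, up to 24 h. Conversion to the parent oxime was followed by TLC and LC-MS. t1/2 is the time to 50% hydrolysis.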

[7] = Half life in 10% aqueous ammonia buffer at pH 8 assessed as hydrolysis to 2-bromo-6-(1H-imidazol-1-yl)-7H-indeno[2,1-c]quinolin-7-one oxime at 37 degC by LC-MS analysis; type: physicochemical; summary of the method: as §2
[8] = Octanol-water partition coefficient, log P of the compound at pH 7.4 at room temperature by UV spectrophotometric analysis; type: physicochemical
Summary of the method: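 Shake-flask method at room temperature: 1-octanol and phosphate buffer (pH 7.4) were pre-saturated by shaking for 24 h. Compound at 10^-4 M in equal volumes of both phases was shaken vigorously for 1 h, left to stand 15 min, then centrifuged 10 min at 10,000 rpm. UV absorbance of each phase was read at 280 nm against blanks, and P was taken as the octanol/water absorbance ratio.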

[9] = Selectivity index, ratio CC50 for human U937 cells to MIC for Mycobacterium tuberculosis H37Rv ATCC 27294; type: functional, U-937

SMILES | MIC [1] | viability at 72 h, 1.25 ug/ml [2] [%] | viability at 72 h, 5 ug/ml [3] [%] | viability at 72 h, 10 ug/ml [4] [%] | viability at 72 h, 20 ug/ml [5] [%] | Activity (Serum) | Activity [6] | half-life [7] [h] | logD [8] | Selectivity Index [9]
CC(C)(C)OC(=O)NC1(C(=O)O/N=C2\c3ccccc3-c3c2c(N2CCN(c4ccccn4)CC2)nc2ccc(Br)cc32)CCCC1 | inactive |  |  |  |  |  |  |  |  | 
CCCCCCCCCCCCCC(=O)OC1(C)c2ccccc2-c2c1c(-n1ccnc1)nc1ccc(Br)cc21 (stereo not drawn) | inactive |  |  |  |  |  |  |  |  | 
CCCCCCC(=O)OC1(C)c2ccccc2-c2c1c(-n1ccnc1)nc1ccc(Br)cc21 (stereo not drawn) | 0.42 µg/mL (≈ 0.833 µM) | 85 | 83 | 68 | 54 | Not Active | 86% | 312 | 1.7 | 40.2
CCCC(=O)OC1(C)c2ccccc2-c2c1c(-n1ccnc1)nc1ccc(Br)cc21 (stereo not drawn) | inactive |  |  |  |  |  |  |  |  | 
CN(C)C(=O)O/N=C1\c2ccccc2-c2c1c(-n1ccnc1)nc1ccc(Br)cc21 | 0.27 µg/mL (≈ 0.584 µM) | 77 | 82 | 61 | 50 | Not Active | Not Active |  | 1.1 | 49
O/N=C1\c2ccccc2-c2c1c(N1CCN(c3ccccn3)CC1)nc1ccc(Br)cc21 | 6.25 µg/mL (≈ 12.9 µM) | 100 | 100 | 56 | 49 |  |  |  | 3.3 | 71
CC(C)(C)OC(=O)N1CCC[C@H]1C(=O)O/N=C1\c2ccccc2-c2c1c(N1CCN(c3ccccn3)CC1)nc1ccc(Br)cc21 | 1.53 µg/mL (≈ 2.24 µM) | 86 | 75 | 61 | 69 | 13% | 95% | 24 | 2.3 | >26
CCCC(=O)O/N=C1\c2ccccc2-c2c1c(N1CCN(c3ccccn3)CC1)nc1ccc(Br)cc21 | inactive |  |  |  |  |  |  |  |  | 
CC(C)[C@H](NC(=O)OCC1c2ccccc2-c2ccccc21)C(=O)O/N=C1\c2ccccc2-c2c1c(N1CCN(c3ccccn3)CC1)nc1ccc(Br)cc21 | 1.47 µg/mL (≈ 1.82 µM) | 85 | 89 | 81 | 80 | 7% | 96% | 24 | 1.8 | >27
CCCCCCCCC(=O)O/N=C1\c2ccccc2-c2c1c(N1CCN(c3ccccn3)CC1)nc1ccc(Br)cc21 | inactive |  |  |  |  |  |  |  |  | 
O=C(/C=C/c1ccco1)O/N=C1\c2ccccc2-c2c1c(N1CCN(c3ccccn3)CC1)nc1ccc(Br)cc21 | 6 µg/mL (≈ 9.89 µM) | 100 |  | 85 |  | Not Active | 95% | 96 | 1.4 | 
O=C(O/N=C1\c2ccccc2-c2c1c(N1CCN(c3ccccn3)CC1)nc1ccc(Br)cc21)C1CC1 | inactive |  |  |  |  |  |  |  |  | 
CN(C)C(=O)O/N=C1\c2ccccc2-c2c1c(N1CCN(c3ccccn3)CC1)nc1ccc(Br)cc21 | 1.56 µg/mL (≈ 2.8 µM) | 100 | 100 | 68 | 47 | Not Active | Not Active |  | 2.3 | 88
CCCCC(=O)O/N=C1\c2ccccc2-c2c1c(N1CCN(c3ccccn3)CC1)nc1ccc(Br)cc21 | inactive |  |  |  |  |  |  |  |  | 
O=C(CNC(=O)OCC1c2ccccc2-c2ccccc21)O/N=C1\c2ccccc2-c2c1c(N1CCN(c3ccccn3)CC1)nc1ccc(Br)cc21 | 6 µg/mL (≈ 7.84 µM) | 68 |  | 73 |  | 29% | 90% | 36 | 1.4 | 
O=C(CCCCBr)O/N=C1\c2ccccc2-c2c1c(N1CCN(c3ccccn3)CC1)nc1ccc(Br)cc21 | 2.03 µg/mL (≈ 3.13 µM) | 99 | 94 | 79 | 80 | 10% | 95% | 96 | 1.5 | >20
CCC(=O)O/N=C1\c2ccccc2-c2c1c(N1CCN(c3ccccn3)CC1)nc1ccc(Br)cc21 | 3.13 µg/mL (≈ 5.77 µM) | 83 | 88 | 81 | 83 | 13% | 95% | 144 | 2.7 | >13

SMILES | MIC [1] | viability at 72 h, 1.25 ug/ml [2] [%] | viability at 72 h, 5 ug/ml [3] [%] | viability at 72 h, 10 ug/ml [4] [%] | viability at 72 h, 20 ug/ml [5] [%] | Activity (Serum) | Activity [6] | half-life [7] [h] | logD [8] | Selectivity Index [9]
CC(C)(C)OC(=O)NCC(=O)OC1(C)c2ccccc2-c2c1c(-n1ccnc1)nc1ccc(Br)cc21 (stereo not drawn) | 2.03 µg/mL (≈ 3.69 µM) | 90 | 83 | 62 | 28 | Not Active | 97% | 24 | 1.8 | 6
CCCCCCCCCCCCCC(=O)O/N=C1\c2ccccc2-c2c1c(-n1ccnc1)nc1ccc(Br)cc21 | inactive |  |  |  |  |  |  |  |  | 
COc1nc2ccc(Br)cc2cc1[C@@H](c1ccccc1)[C@@](O)(CCN(C)C)c1cccc2ccccc12 [BEDAQUILINE] | 0.06 µg/mL (≈ 0.108 µM) |  |  |  |  |  |  |  |  | 
CCCCCCCCCC(=O)O/N=C1\c2ccccc2-c2c1c(N1CCN(c3ccccn3)CC1)nc1ccc(Br)cc21 | inactive |  |  |  |  |  |  |  |  | 
CCCCCCCCC(=O)OC1(C)c2ccccc2-c2c1c(-n1ccnc1)nc1ccc(Br)cc21 (stereo not drawn) | 1.56 µg/mL (≈ 2.93 µM) | 86 | 75 | 71 | 50 | Not Active | 90% | 288 | 1.6 | 11.4
CCCCCCCCCCCCCCC(=O)OC1(C)c2ccccc2-c2c1c(-n1ccnc1)nc1ccc(Br)cc21 (stereo not drawn) | inactive |  |  |  |  |  |  |  |  | 
CC(C)C[C@H](NC(=O)OCC1c2ccccc2-c2ccccc21)C(=O)O/N=C1\c2ccccc2-c2c1c(N1CCN(c3ccccn3)CC1)nc1ccc(Br)cc21 | inactive |  |  |  |  |  |  |  |  | 
CSCC[C@H](NC(=O)OC(C)(C)C)C(=O)O/N=C1\c2ccccc2-c2c1c(N1CCN(c3ccccn3)CC1)nc1ccc(Br)cc21 | inactive |  |  |  |  |  |  |  |  | 
CC(C)C[C@H](NC(=O)OC(C)(C)C)C(=O)O/N=C1\c2ccccc2-c2c1c(N1CCN(c3ccccn3)CC1)nc1ccc(Br)cc21 | inactive |  |  |  |  |  |  |  |  | 
CCCCCCCCCCCCCCC(=O)O/N=C1\c2ccccc2-c2c1c(N1CCN(c3ccccn3)CC1)nc1ccc(Br)cc21 | inactive |  |  |  |  |  |  |  |  | 
CCCCCCC(=O)O/N=C1\c2ccccc2-c2c1c(N1CCN(c3ccccn3)CC1)nc1ccc(Br)cc21 | inactive |  |  |  |  |  |  |  |  | 
O/N=C1\c2ccccc2-c2c1c(-n1ccnc1)nc1ccc(Br)cc21 | < 0.39 µg/mL | 100 | 91 | 77 | 77 |  |  |  | 0.2 | >5
CN(C)C(=O)OC1(C)c2ccccc2-c2c1c(-n1ccnc1)nc1ccc(Br)cc21 (stereo not drawn) | 6 µg/mL (≈ 12.9 µM) | 63 |  | 69 |  | Not Active | Not Active |  | 1.9 | 
CC1(O)c2ccccc2-c2c1c(-n1ccnc1)nc1ccc(Br)cc21 (stereo not drawn) | 0.78 µg/mL (≈ 1.99 µM) | 93 | 64 | 64 | 37 |  |  |  | 1.7 | 4.3
CCC(=O)OC1(C)c2ccccc2-c2c1c(-n1ccnc1)nc1ccc(Br)cc21 (stereo not drawn) | inactive |  |  |  |  |  |  |  |  | 
CCCCCCCCCCCC(=O)O/N=C1\c2ccccc2-c2c1c(N1CCN(c3ccccn3)CC1)nc1ccc(Br)cc21 | inactive |  |  |  |  |  |  |  |  | 
CC(=O)O/N=C1\c2ccccc2-c2c1c(N1CCN(c3ccccn3)CC1)nc1ccc(Br)cc21 | inactive |  |  |  |  |  |  |  |  | 
